Laboratory results: paper PMC3141282 (Hypertension, 2011)

What was measured:
[1] = test system: megalin; conditions: scavenger receptor megalin; cited from earlier work
[2] = test system: endothelial progenitor cells; conditions: cells from sham or infarcted rodents; cited from earlier work
[3] = test system: rat renal cortex; conditions: cited from earlier work
[4] = test system: rabbit aortic smooth muscle cells; conditions: cited from earlier work
[5] = test system: HEK 293T cells transfected with the empty vector (mock); assay: [3H]arachidonic acid; assay type: cell-based, Human; conditions: Ang-(1-7) during 15 min, 37 °C
Summary of the method: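 They were washed with DMEM containing 2% BSA, then exposed to test peptide at 37 °C for the stated times. Supernatant radioactivity was counted, and total cellular radioactivity came from cells solubilized in 1 mol/L NaOH. Fractional release (% of total) was expressed as percent of unstimulated control (100%), mean ± SEM.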

[6] = test system: HEK 293T cells transfected with the empty vector; assay: [125I]Ang-; assay type: binding, Human

Angiotensin-(1-7) [Ang-(1-7)]
binding and internalization by megalin [1]: binds and internalizes Ang-(1-7)
Ang-(1-7)-induced proliferation of endothelial progenitor cells, responsiveness [2]: attenuation in responsiveness
Ang-(1-7) response, phosphatidylcholine biosynthesis [3]: decrease in Ang-(1-7) response
Ang-(1-7) response in releasing AA from tissue lipids and stimulating 6-keto-prostaglandin F1α production [4]: decrease in Ang-(1-7) response
[3H]AA release, mock cells [5]: no changes in [^3H]AA release
Ang-(1-7) binding ([6]; 0.5 nmol/L [125I]Ang-(1-7), 4°C, 60 min): undetectable
total binding ([6]; 0.5 nmol/L [125I]Ang-(1-7), 4°C, 60 min, mean ± SEM): 480±68 cpm
nonspecific binding ([6]; in the presence of 10 μmol/L unlabeled Ang-(1-7), mean ± SEM): 395±87 cpm
